APP 5UTR inh = APP translation inhibition; AID 1285; SH-SY5Y APP 5'UTR-luciferase reporter, luminescence; inhibition, % at 2 µM; 0.82% of 190,000 active;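 active = inhibition above a set limit, derived from the sample mean plus 3 SD, cut at about 45% in these data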
Ba/F3 V617F tox = reduce viability of Ba/F3 cells dependent on JAK2V617F | 1.1% of 220,000 active | inhibition, % at 5.6 µM | AID 1446 | Ba/F3 EpoR-JAK2V617F viability, ATP luminescence;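 active = inhibition above the campaign mean plus 3 SD over all tested compounds, cut at about 24% in these data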;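 note: cytokine-independent growth of Ba/F3 cells driven by EpoR plus mutant JAK2; 0% = DMSO-treated cells and 100% = JAK inhibitor I control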
Lmaj promast = reduces viability of Leishmania major promastigotes; resazurin fluorescence viability; inhibition, % at 10 µM; 9% of 200,000 active; AID 1063; in the data active = inhibition above about 50%;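 note: promastigotes grown with compound for 44 hours at 28 °C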
MT stabilize HCS = microtubule stabilization, imaging screen; HeLa tubulin immunostaining HCS, 24 h; share of cells brighter than vehicle mean+2SD; % tubulin-high responders, % at 10 µM; 0.83% of 200,000 active;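 active = plate Z-score above 3 for both tubulin-high and condensed-nucleus cell shares, with cell loss under 80%, at 10 µM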;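 note: anti alpha tubulin signal scored within the nucleus-defined area of each cell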
b-catenin transl = modulators of beta-catenin nuclear translocation; HeLa beta-catenin nuclear translocation, immunofluorescence imaging; 0.3% of 190,000 active; nuclear translocation activity, % at 5 µM; AID 1665;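 active = nuclear translocation activity above 50% at 5 µM, with a well cell count of 50 or more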;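 note: per-cell ratio of nuclear to cytoplasmic median beta-catenin stain intensity; plate controls were DMSO negative control for no effect and GSK-3 inhibitor IX positive control for full effect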
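Signal – beta-catenin immunofluorescence imaging with DAPI · Test system – human HeLa cell line · Dosing – 5 µM primary single dose, 0.1% DMSO, 0.02–20 µM confirmation series · Measure – % activation, nuclear-to-cytoplasmic median beta-catenin signal ratio per cell · Incubation – 24 h compound exposure at 37°C, 5% CO2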
BaF3 tox = parental Ba/F3 viability inhibition as JAK2V617F counter-screen | CellTiter-Glo ATP luminescence | inhibition, % at 5.6 µM | 1.1% of 220,000 active;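 active = inhibition above a per-campaign cutoff, the mean inhibition of all tested compounds plus 3 SD, cut at about 27% in these data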;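 note: 0% = DMSO wells and 100% = JAK Inhibitor I control wells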
Active calls of the source: *. A selection: hits, their analogues and other compounds. The true share with any hit is near 9.6%.

For COc1ccc(NC(=S)N(CCCN2CCCCCC2)Cc2cccs2)cc1 the results were APP 5UTR inh -14, Ba/F3 V617F tox 0, Lmaj promast 97*, MT stabilize HCS 1, b-catenin transl -1 and BaF3 tox 10.
CC(=O)N/C(=C/c1ccc(OS(=O)(=O)c2ccc(C)cc2)cc1)C(=O)NCCCO was read as Ba/F3 V617F tox -5, b-catenin transl -4 and BaF3 tox -4.
Cc1cc(C)n(C(N)=NC(=O)c2ccc([N+](=O)[O-])cc2)n1 was read as Ba/F3 V617F tox -4, b-catenin transl -3 and BaF3 tox 0.
For O=C1C(Cl)=C(N2CCN(c3ccccc3[N+](=O)[O-])CC2)C(=O)c2ccccc21 the results were APP 5UTR inh 18, Ba/F3 V617F tox -1, Lmaj promast 100*, MT stabilize HCS 4, b-catenin transl 0 and BaF3 tox 3.
`CCN1C(=O)C(O)(C2COC(C)(C)CC2=O)c2cc(Br)ccc21` (stereo not drawn) gave APP 5UTR inh 5, Ba/F3 V617F tox 22, Lmaj promast 44, MT stabilize HCS 2 and BaF3 tox 33*.
COc1ccc(CCN2C(=O)c3[nH]nc(-c4ccccc4O)c3C2c2cccc(Cl)c2)cc1 (stereo not drawn) was read as APP 5UTR inh 8, Ba/F3 V617F tox 3, Lmaj promast 100*, MT stabilize HCS 20*, b-catenin transl 3 and BaF3 tox 7.
For COc1cccc2[nH]c3c(N4CCC5(CC4)OCCO5)ncnc3c12 the results were Ba/F3 V617F tox -1, b-catenin transl 1 and BaF3 tox 4.
Screening O=C1C2CC=CCC2C(=O)N1c1ccc(NCCc2cccc(F)c2)c([N+](=O)[O-])c1 (stereo not drawn) returned APP 5UTR inh -5, Ba/F3 V617F tox 3, Lmaj promast 61*, MT stabilize HCS 3, b-catenin transl 0 and BaF3 tox 2.
`O=c1[nH]c(N/N=C/c2ccc(O)cc2)nc2ccccc12` gave APP 5UTR inh -134, Ba/F3 V617F tox 4, Lmaj promast 15, MT stabilize HCS 5, b-catenin transl 0 and BaF3 tox 5.
`Cc1ccc(S(=O)(=O)NC(=O)c2cc(C)n(-c3ccc(N(C)C)cc3)c2C)cc1` gave APP 5UTR inh -36, Ba/F3 V617F tox 5, Lmaj promast -2, MT stabilize HCS 5, b-catenin transl 0 and BaF3 tox 6.
Screening CCN(c1ccccc1)S(=O)(=O)c1ccc(N)c(OC)c1 returned APP 5UTR inh 11, Ba/F3 V617F tox 3, Lmaj promast 1, MT stabilize HCS 22*, b-catenin transl 111* and BaF3 tox 11.
Screening C/C(N)=C(/C#N)C(=O)COC(=O)CNS(=O)(=O)c1ccc2ccccc2c1 returned Ba/F3 V617F tox 51*, b-catenin transl -3 and BaF3 tox 60*.
Screening NC(N)=NC(N)=Nc1ccc2ccccc2c1 returned APP 5UTR inh 6, Ba/F3 V617F tox 15, Lmaj promast -4, MT stabilize HCS 3, b-catenin transl 1 and BaF3 tox 2.
Screening O=C(Nc1cccc(NC(=O)c2ncn[nH]2)c1)c1cccc(Cl)c1 returned APP 5UTR inh 18, Ba/F3 V617F tox -1, Lmaj promast 100*, MT stabilize HCS 2, b-catenin transl 0 and BaF3 tox -3.
`OCCC1CN(CCCn2cccn2)CCN1C1CCCCC1` (stereo not drawn) gave APP 5UTR inh 19, Ba/F3 V617F tox -1, Lmaj promast -5, MT stabilize HCS 1, b-catenin transl 2 and BaF3 tox 8.
O=c1[nH]c(-c2ccc3c(c2)OCO3)nc2c1sc(=S)n2-c1ccccc1 was read as APP 5UTR inh 22, Ba/F3 V617F tox -3, Lmaj promast 51*, MT stabilize HCS 2, b-catenin transl 1 and BaF3 tox 0.
COc1ccc(-c2nc3ccc(N4CCCC4)cc3c(=O)[nH]2)cc1OC was read as APP 5UTR inh 3, Ba/F3 V617F tox 5, Lmaj promast 21, MT stabilize HCS 15*, b-catenin transl -1 and BaF3 tox 7.
Screening CC(C(=O)c1ccc(-c2ccccc2)cc1)[n+]1ccccc1 (stereo not drawn) returned APP 5UTR inh 2, Ba/F3 V617F tox 47*, Lmaj promast 34, MT stabilize HCS 4, b-catenin transl 1 and BaF3 tox 64*.
`COc1ccc(/C=N/NC(=O)c2ccc(NC(=O)c3cccc([N+](=O)[O-])c3)cc2)c(OC)c1` gave APP 5UTR inh -16, Ba/F3 V617F tox -4, Lmaj promast 3, MT stabilize HCS 5, b-catenin transl 0 and BaF3 tox 3.
